Measured values taken from ChEMBL document CHEMBL1124109, “Novel calcium antagonists. Synthesis and structure-activity relationship studies of benzothiazoline derivatives” (J Med Chem, 1988).

Tests used:
Cavia porcellus = species: Cavia porcellus; assay: In vitro molar concentration required to block [Ca2+] -induced contraction of K+-depolarized taenia cecum of guinea pigs; assay type: functional; settings: Caecum
Procedure, shortened: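 Guinea pig taenia cecum washed with Ca2+-free high-K+ Krebs solution after equilibration. Compound applied 5 min before CaCl2 (3 × 10^-4 M). Contraction recorded isotonically.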

Mus musculus = species: Mus musculus; assay: Effect on acute thrombic death induced by collagen in mice; assay type: functional; settings: read-out: ID50 (the source's name)
Procedure, shortened: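 Male ddY mice (20-30 g) given compound orally as 0.5% tragacanth suspension 3 h before rapid tail-vein injection (2 s) of collagen (type III, 3 mg/mL in acetic acid/Tris pH 7.4), about 30 mg/kg, set so […] within 3 min. Survival scored; % inhibition = (St - Sc)/(100 - Sc); ID50 in mg/kg po; n=8 treated, 12 control.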

Rattus norvegicus [1] = assay: Hypotensive effect in Spontaneously hypertensive rats as maximum decrease in systolic blood pressure at 100 mg/kg, po dose; assay type: functional, Artery
Procedure, shortened: (§1)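 Male SHR, 300-400 g, conscious, 6-13 animals. Oral dosing as a 0.5% methylcellulose suspension. Systolic pressure by tail-cuff plethysmography at 0, 1, 3, 6, 9 and 24 h after dosing; heart rate from pulse over 4 s. Value is maximum SBP fall, mean ± SEM of six animals; Dunnett's test.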

Oryctolagus cuniculus [2] = species: Oryctolagus cuniculus; assay: Electrophysiological effect in isolated rabbit hearts as molar concentration that prolongs the His bundle ventricular (H-V) conduction time by 10%; assay type: functional, Cardiac ventricle
Rattus norvegicus [3] = assay: Hypotensive effect in Spontaneously hypertensive rats as maximum decrease in systolic blood pressure at 30 mg/kg, po dose; assay type: functional, Artery; procedure, shortened: as §1
Oryctolagus cuniculus [4] = species: Oryctolagus cuniculus; assay: Electrophysiological effect in isolated rabbit hearts as molar concentration that prolongs the atrio-His bundle (A-H) conduction time by 30%; assay type: functional
[5] = Ratio between EC10 and EC30 in isolated rabbit hearts in His bundle ventricular intervals; assay type: functional
Rattus norvegicus [6] = assay: Hypotensive effect in Spontaneously hypertensive rats as maximum decrease in systolic blood pressure at 10 mg/kg, po dose; assay type: functional, Artery; procedure, shortened: as §1

SMILES	IC50 (Cavia porcellus)	other results
CCC(=O)N1c2ccccc2SC1c1cc(OC)ccc1OCCCCN1CCC(C(=O)c2ccccc2)CC1 (configuration not stated)	10 µM	
CC(=O)N1c2ccccc2SC1c1cc([N+](=O)[O-])ccc1OCCCCN(C)C1CCCCC1 (configuration not stated)	5.4 µM	
CC(=O)N1c2ccccc2SC1c1ccccc1OCCCN(C)C (configuration not stated)	10 µM	
COc1ccc(OCCCN(C)C2CCCCC2)c(C2Sc3ccccc3N2C(C)=O)c1 (configuration not stated)	4.2 µM	
CN(CCCOc1ccccc1C1Sc2ccccc2N1C=O)C1CCCCC1 (configuration not stated)	4 µM	
COc1ccc(OCCCCN(C)C2CCCCC2)c(C2Sc3ccccc3N2C(C)=O)c1 (configuration not stated)	4 µM	
CC(=O)N1CCSC1c1cc([N+](=O)[O-])ccc1OCCCN(C)C (configuration not stated)	4.1 µM	
CC(=O)N1CCSC1c1ccccc1OCCN(C)C (configuration not stated)	> 100 µM	
COC(=O)C1=C(C)NC(C)=C(C(=O)OC)C1c1ccccc1[N+](=O)[O-] [NIFEDIPINE]		ED50 (Mus musculus): > 30 mg/kg
COc1cccc(C2Sc3ccccc3N2C(C)=O)c1OCCCCN(C)C1CCCCC1 (configuration not stated)	8.8 µM	
COc1ccc(OCCCN2CCC(C(=O)c3ccccc3)CC2)c(C2Sc3ccccc3N2C(C)=O)c1 (configuration not stated)	11 µM	
CC(=O)N1c2ccccc2SC1c1ccccc1OCCN(C)C (configuration not stated)	17 µM	
CC(=O)N1c2ccccc2SC1c1cc(Cl)ccc1OCCCN(C)C (configuration not stated)	3.8 µM	
COc1ccc(OCCCCCN(C)CCc2ccc(OC)c(OC)c2OC)c(C2Sc3ccccc3N2C(C)=O)c1 (configuration not stated)	8 µM	
CC(=O)N1c2ccccc2SC1c1ccc(OCCCN(C)C)cc1 (configuration not stated)	5.5 µM	
COc1ccc(OCCCCCN2CCC(C(=O)c3ccccc3)CC2)c(C2Sc3ccccc3N2C(C)=O)c1 (configuration not stated)	17 µM	
COc1ccc(OCCCCN2CCC(C(=O)c3ccc(Cl)cc3)CC2)c(C2Sc3ccccc3N2C(C)=O)c1 (configuration not stated)	8.7 µM	
CC(=O)N1c2ccccc2SC1c1cc(Cl)ccc1OCCCCN1CCC(C(=O)c2ccccc2)CC1 (configuration not stated)	13 µM	
CC(=O)N1c2ccccc2SC1c1ccc(OCCCN(C)C2CCCCC2)cc1 (configuration not stated)	4.4 µM	

SMILES	IC50 (Cavia porcellus)	other results
COc1ccc(OCCCCN(C)CCc2cc(OC)c(OC)c(OC)c2)c(C2Sc3ccccc3N2C(C)=O)c1 (configuration not stated)	0.13 µM	Decrease of SBP (Rattus norvegicus [1]): 87.5 mmHg; EC10 (Oryctolagus cuniculus [2]): 0.2 µM; Decrease of SBP (Rattus norvegicus [3]): 48.3 mmHg; ED50 (Mus musculus): 12 mg/kg
COC(=O)C1=C(C)NC(C)=C(C(=O)OCCN(C)Cc2ccccc2)C1c1cccc([N+](=O)[O-])c1 (configuration not stated) [NICARDIPINE]		ED50 (Mus musculus): > 30 mg/kg
COc1ccc(OCCCCN2CCC(C(=O)c3ccccc3)CC2)c(C2SCCN2C(C)=O)c1 (configuration not stated)	410 µM	
CC(=O)N1c2ccccc2SC1c1cc([N+](=O)[O-])ccc1OCCCCN1CCC(C(=O)c2ccccc2)CC1 (configuration not stated)	4.8 µM	
COc1ccc([C@@H]2Sc3ccccc3N(CCN(C)C)C(=O)[C@@H]2OC(C)=O)cc1 [DILTIAZEM]	0.17 µM	EC30 (Oryctolagus cuniculus [4]): 0.44 µM; Decrease of SBP (Rattus norvegicus [1]): 44.2 mmHg; EC10 (Oryctolagus cuniculus [2]): 2.6 µM; Decrease of SBP (Rattus norvegicus [3]): 22.5 mmHg; Ratio [5]: 6.5; ED50 (Mus musculus): > 30 mg/kg
Clc1ccccc1CN1CCc2sccc2C1 [TICLOPIDINE]		ED50 (Mus musculus): 260 mg/kg
CC(=O)N1c2ccccc2SC1c1cccc(OCCCN(C)C)c1 (configuration not stated)	11 µM	
CC(=O)N1CCSC1c1ccc(OCCN(C)C)cc1 (configuration not stated)	> 100 µM	
COc1cccc(C2Sc3ccccc3N2C(C)=O)c1OCCCN(C)C (configuration not stated)	13 µM	
COc1ccc(OCCCCN2CCC(C(=O)c3ccc(F)cc3)CC2)c(C2Sc3ccccc3N2C=O)c1 (configuration not stated)	4.8 µM	
CCC(=O)N1c2ccccc2SC1c1cc(OC)ccc1OCCCCCN(C)C1CCCCC1 (configuration not stated)	7 µM	
CC(=O)N1c2ccccc2SC1c1ccc(OCCN(C)C)cc1 (configuration not stated)	36 µM	
COc1ccc(OCCCCCCN2CCN(CCc3ccc(OC)c(OC)c3)CC2)c(C2Sc3ccccc3N2C(C)=O)c1 (configuration not stated)	11 µM	
CC(=O)N1c2ccccc2SC1c1cc([N+](=O)[O-])ccc1OCCCN(C)C (configuration not stated)	6.2 µM	
COc1ccc(OCCCCNCCc2cc(OC)c(OC)c(OC)c2)c(C2Sc3ccccc3N2C(C)=O)c1 (configuration not stated)	6.5 µM	
COc1ccc(OCCCCCCN(C)C2CCCCC2)c(C2Sc3ccccc3N2C(C)=O)c1 (configuration not stated)	4.2 µM	
COc1ccc(CCN(C)CCCC(C#N)(c2ccc(OC)c(OC)c2)C(C)C)cc1OC (configuration not stated) [VERAPAMIL]	0.1 µM	Decrease of SBP (Rattus norvegicus [3]): 83.3 mmHg; Decrease of SBP (Rattus norvegicus [6]): 24.2 mmHg; ED50 (Mus musculus): > 30 mg/kg
COc1ccc(OCCCCN)c(C2Sc3ccccc3N2C(C)=O)c1 (configuration not stated)	> 100 µM	

Continued by falling IC50 (Cavia porcellus), values first:

IC50 (Cavia porcellus)	SMILES	other results
3.2 µM	CCC(=O)N1c2ccccc2SC1c1ccccc1OCCCN(C)C1CCCCC1 (configuration not stated)	
3 µM	COc1ccc(OCCCN2CCN(CCc3ccc(OC)c(OC)c3)CC2)c(C2Sc3ccccc3N2C(C)=O)c1 (configuration not stated)	
2.7 µM	COc1ccc(OCCCCCN(C)C2CCCCC2)c(C2Sc3ccccc3N2C=O)c1 (configuration not stated)	
2.6 µM	COc1ccc(OCCCCN2CCN(CCc3cc(OC)c(OC)c(OC)c3)CC2)c(C2Sc3ccccc3N2C=O)c1 (configuration not stated)	
2.3 µM	COc1cc(CCN2CCN(CCCCOc3ccc(Cl)cc3C3Sc4ccccc4N3C(C)=O)CC2)cc(OC)c1OC (configuration not stated)	
2 µM	CNCCCCOc1ccc(OC)cc1C1Sc2ccccc2N1C(C)=O (configuration not stated)	
2 µM	COc1ccc(OCCCN(C)CCc2ccc(OC)c(OC)c2OC)c(C2Sc3ccccc3N2C(C)=O)c1 (configuration not stated)	
1.7 µM	CC(=O)N1c2ccccc2SC1c1ccccc1OCCCN(C)C1CCCCC1 (configuration not stated)	
1.6 µM	COc1ccc(OCCCCN2CCC(C(=O)c3ccc(F)cc3)CC2)c(C2Sc3ccccc3N2C(C)=O)c1 (configuration not stated)	
1.6 µM	COc1ccc(OCCCN(C)C)c(C2Sc3ccccc3N2C(C)=O)c1 (configuration not stated)	
1.6 µM	COc1ccc(OCCCCN(C)CC(C)c2ccc(OC)c(OC)c2)c(C2Sc3ccccc3N2C(C)=O)c1 (configuration not stated)	
1.4 µM	COc1ccc(OCCCCN2CCC(C(=O)c3ccccc3)CC2)c(C2Sc3ccccc3N2C(C)=O)c1 (configuration not stated)	
1.3 µM	COc1ccc(OCCCCCN(C)CCc2ccc(OC)c(OC)c2)c(C2Sc3ccccc3N2C(C)=O)c1 (configuration not stated)	
1.3 µM	COc1ccc(OCCCCCN(C)CCc2cc(OC)c(OC)c(OC)c2)c(C2Sc3ccccc3N2C(C)=O)c1 (configuration not stated)	
1.2 µM	COc1ccc(OCCCCCN(C)C2CCCCC2)c(C2Sc3ccccc3N2C(C)=O)c1 (configuration not stated)	
1.2 µM	COc1ccc(OCCCCN(C)CCCc2ccc(OC)c(OC)c2OC)c(C2Sc3ccccc3N2C(C)=O)c1 (configuration not stated)	
1.2 µM	CCC(=O)N1c2ccccc2SC1c1cc(OC)ccc1OCCCCN1CCN(CCc2cc(OC)c(OC)c(OC)c2)CC1 (configuration not stated)	
1.2 µM	COc1ccc(OCCCCN(CCc2cc(OC)c(OC)c(OC)c2)C2CC2)c(C2Sc3ccccc3N2C(C)=O)c1 (configuration not stated)	
1 µM	CCN(CCCCOc1ccc(OC)cc1C1Sc2ccccc2N1C(C)=O)CCc1cc(OC)c(OC)c(OC)c1 (configuration not stated)	
0.82 µM	COc1ccc(OCCCCCN2CCN(CCc3ccc(OC)c(OC)c3)CC2)c(C2Sc3ccccc3N2C(C)=O)c1 (configuration not stated)	
0.78 µM	COc1ccc(OCCCN(C)CCc2cc(OC)c(OC)c(OC)c2)c(C2Sc3ccccc3N2C(C)=O)c1 (configuration not stated)	
0.78 µM	COc1ccc(OCCCN(C)CCc2ccc(OC)c(OC)c2)c(C2Sc3ccccc3N2C(C)=O)c1 (configuration not stated)	
0.66 µM	COc1ccc(OCCCCN(C)CCc2ccc(OC)c(OC)c2)c(C2Sc3ccccc3N2C(C)=O)c1 (configuration not stated)	
0.64 µM	COc1ccc(OCCCCN2CCN(CCc3ccc(OC)c(OC)c3)CC2)c(C2Sc3ccccc3N2C(C)=O)c1 (configuration not stated)	
0.47 µM	COc1ccc(OCCCCN2CCN(CCc3cc(OC)c(OC)c(OC)c3)CC2)c(C2Sc3ccccc3N2C(C)=O)c1 (configuration not stated)	
0.34 µM	COc1ccc(OCCCCN(C)CCc2ccc(OC)c(OC)c2OC)c(C2Sc3ccccc3N2C(C)=O)c1 (configuration not stated)	
0.13 µM	COc1ccc(OCCCCN(CCc2cc(OC)c(OC)c(OC)c2)C(C)C)c(C2Sc3ccccc3N2C(C)=O)c1 (configuration not stated)	
